Drawing on ChEMBL document CHEMBL3098083, “Curcumin glucuronides: assessing the proliferative activity against human cell lines” (Bioorg Med Chem, 2014), this text covers IC50 and fold change (FC) for three molecules.

By IC50 is commonly meant the concentration that inhibits the measured activity by half. A high value points to weaker potency in that assay.

Assay [1] is described as follows: Antiproliferative activity against human U266 cells after 72 hrs by MTT assay. Type of assay: functional, cell-based. The note with it: U-266, 72 h. The gist of the method:
(§1)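 Cells seeded at 5 × 10^3 per well in triplicate and exposed to 1, 5, 10, 25, 50, 100 or 200 μM for 72 h at 37 °C. MTT was added for 2 h, then SDS/DMF extraction buffer overnight, and A570 was read. Results are % viability, mean ± SD. Media: KBM-5 in IMDM/15% FBS; Jurkat and U266 in RPMI 1640; A549 in DMEM/10% FBS; all with penicillin/streptomycin.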
(Tetrazolium dyes change colour on reduction, which living cells bring about.)

The subject of a further assay is Jurkat. As to the kind of experiment: Antiproliferative activity against human Jurkat cells after 72 hrs by MTT assay. It is filed as functional, cell-based. The method in brief:
as §1

Another assay has as its system A549. As to the kind of experiment: Antiproliferative activity against human A549 cells after 72 hrs by MTT assay. It is filed as functional, cell-based. The note with it: A549, 72 h. The method in brief:
as §1

A short description of assay [2]: Antiproliferative activity against human KBM5 cells after 72 hrs by MTT assay. Type of assay: functional, cell-based. The note with it: KBM5, 72 h. The method in brief:
as §1

Assay [3] deals with KBM5. In words: Inhibition of TNF-induced NF-kappaB activation in human KBM5 cells at 50 uM preincubated for 4 hrs followed by TNF addition measured after 30 mins by EMSA relative to control. Type of assay: cell-based. The gist of the method:
(§2)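 KBM-5 cells (IMDM, 15% FBS) were pretreated 4 h, then stimulated with bacteria-derived human recombinant TNF at 0.1 nM for 30 min. Nuclear extracts (15 μg protein) were incubated with 16 fmol 32P-labelled 45-mer HIV-LTR NF-κB oligonucleotide for 30 min at 37 °C. Complexes were resolved on 6.6% native polyacrylamide gels, and bands were quantified by phosphorimaging.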
For orientation: A gel shift assay detects complexes by their altered migration in electrophoresis.

Assay [4] relates to KBM5. As to the kind of experiment: Inhibition of TNF-induced NF-kappaB activation in human KBM5 cells at 10 uM preincubated for 4 hrs followed by TNF addition measured after 30 mins by EMSA relative to control. Type of assay: cell-based. The method in brief:
as §2

Assay [5] concerns KBM5. In words: Inhibition of TNF-induced NF-kappaB activation in human KBM5 cells at 25 uM preincubated for 4 hrs followed by TNF addition measured after 30 mins by EMSA relative to control. Type of assay: cell-based. The gist of the method:
as §2

The structures appear in SMILES notation.

For the molecule `COc1cc(/C=C/C(O)=C/C(=O)/C=C/c2ccc(O[C@@H]3O[C@H](C(=O)O)[C@@H](O)[C@H](O)[C@H]3O)c(OC)c2)ccc1O`, the IC50 (in assay [1]; with Jurkat; in the assay with A549; in assay [2]) was more than 200 µM throughout. Further, the fold change (FC) with KBM5 [3] worked out at 5.1; with KBM5 [4], 5.3; with KBM5 [5] it was 5.3.

As for `COc1cc(/C=C/C(=O)CC(=O)/C=C/c2ccc(O)c(OC)c2)ccc1O` [CURCUMIN], the IC50 in assay [1] came out at 7.57 µM; in the assay on Jurkat, 4.29 µM; in the assay on A549 it was 17.3 µM; in assay [2], 3.84 µM. Moreover, the fold change (FC) with KBM5 [3] amounted to 0.8; in the assay on KBM5 [4], 3; in the assay with KBM5 [5] it was 1.

Consider `COc1cc(/C=C/C(=O)/C=C(O)/C=C/c2ccc(O[C@@H]3O[C@H](C(=O)O)[C@@H](O)[C@H](O)[C@H]3O)c(OC)c2)ccc1O[C@@H]1O[C@H](C(=O)O)[C@@H](O)[C@H](O)[C@H]1O`, for which the concentration for half-maximal inhibition (IC50) (in assay [1]; in the assay on Jurkat; in the assay with A549; in assay [2]) was more than 200 µM in each case. Further, the fold change (FC) was 5.5 in the assay with KBM5 [3], 5.6 in the assay on KBM5 [4] and 5.6 in the assay on KBM5 [5].
